Experimental findings from ChEMBL document CHEMBL5154665, “Design, synthesis, biochemical evaluation, radiolabeling and in vivo imaging with high affinity class-IIa histone deacetylase inhibitor for molecular imaging and targeted therapy” (Eur J Med Chem, 2022) are described below.

Assay [1] in a line: Inhibition of HDAC class 2a in human THP-1 cells using TFA-lysine as fluorogenic substrate by fluorescence microplate reader assay. Type of assay: cell-based.
Assay [2] deals with T1, Class 1 histone deacetylase (Homo sapiens, UniProt Q13547+O15379+Q92769+Q9BY41). The assay is described as follows: Inhibition of HDAC class 1 in human THP-1 cells using TFA-lysine as fluorogenic substrate by fluorescence microplate reader assay. It is filed as cell-based.
Assay [3] concerns the target T1, Class 1 histone deacetylase. The assay is described as follows: Inhibition of HDAC class 1 in human PANC-1 cells using TFA-lysine as fluorogenic substrate by fluorescence microplate reader assay. It is filed as cell-based.
Assay [4] shares this target. The assay is described as follows: Inhibition of HDAC class 1 in human L3.6pl cells using TFA-lysine as fluorogenic substrate by fluorescence microplate reader assay. It is filed as cell-based.
For assay [5] the target is unchanged. The experiment in a line: Inhibition of HDAC class 1 in human HT-29 cells using […] as fluorogenic substrate by fluorescence microplate reader assay. Type of assay: cell-based. The method in brief: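 HT-29 cells were plated at 200,000 cells/well in RPMI without phenol red with 0.1% FBS, with 100 µM Boc-Lys-TFA for class IIa or 200 µM Boc-Lys-Ac for class I/IIb. Compounds ran as an 11-point curve (5% final DMSO), with 5 µM trichostatin A as the positive control. Incubation was 3 h at 37 °C, then trypsin developer with Tween 80 for 1 h to lyse cells and release fluorophore.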

Assay [6] is described as follows: Inhibition of HDAC class 2b in human PANC-1 cells using TFA-lysine as fluorogenic substrate by fluorescence microplate reader assay. It is filed as cell-based.
The nature of assay [7]: Inhibition of HDAC class 2a in human HT-29 cells using Boc-Lys-TFA as substrate incubated for 3 hrs by microplate reader assay. Type of assay: cell-based. Particulars: HT-29, 3 h.
Assay [8] has as its target T1, Class 1 histone deacetylase. The assay is described as follows: Inhibition of HDAC class 1 in human HT-29 cells using Boc-Lys-Ac as substrate incubated for 3 hrs by microplate reader assay. It is filed as cell-based.
The nature of assay [9]: Inhibition of HDAC class 2b in human HT-29 cells using Boc-Lys-Ac as substrate incubated for 3 hrs by microplate reader assay. Particulars: HT-29, 3 h. It is filed as cell-based.
In a further assay the target is Histone deacetylase 4 (Homo sapiens, UniProt P56524). The experiment in a line: Inhibition of recombinant human HDAC4 using fluorogenic substrate by fluorescence microplate reader assay. In outline:
(§1)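 Recombinant human HDAC isoforms were tested at 9 inhibitor dilutions in commercial fluorogenic enzyme kits, per the manufacturer's protocol. For class IIa enzymes, deacetylation of a TFA-lysine substrate lets trypsin release a fluorophore, read on a microplate reader. IC50 came from a nonlinear fit of % HDAC activity inhibition against compound concentration.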

The target of another assay is Histone deacetylase 5 (Homo sapiens, UniProt Q9UQL6). The experiment in a line: Inhibition of recombinant human HDAC5 using fluorogenic substrate by fluorescence microplate reader assay. In outline:
as §1

For assay [10], the target named is T2, Polyamine deacetylase HDAC10 (Homo sapiens, UniProt Q969S8).
T2 sequence (Q969S8 whole entry): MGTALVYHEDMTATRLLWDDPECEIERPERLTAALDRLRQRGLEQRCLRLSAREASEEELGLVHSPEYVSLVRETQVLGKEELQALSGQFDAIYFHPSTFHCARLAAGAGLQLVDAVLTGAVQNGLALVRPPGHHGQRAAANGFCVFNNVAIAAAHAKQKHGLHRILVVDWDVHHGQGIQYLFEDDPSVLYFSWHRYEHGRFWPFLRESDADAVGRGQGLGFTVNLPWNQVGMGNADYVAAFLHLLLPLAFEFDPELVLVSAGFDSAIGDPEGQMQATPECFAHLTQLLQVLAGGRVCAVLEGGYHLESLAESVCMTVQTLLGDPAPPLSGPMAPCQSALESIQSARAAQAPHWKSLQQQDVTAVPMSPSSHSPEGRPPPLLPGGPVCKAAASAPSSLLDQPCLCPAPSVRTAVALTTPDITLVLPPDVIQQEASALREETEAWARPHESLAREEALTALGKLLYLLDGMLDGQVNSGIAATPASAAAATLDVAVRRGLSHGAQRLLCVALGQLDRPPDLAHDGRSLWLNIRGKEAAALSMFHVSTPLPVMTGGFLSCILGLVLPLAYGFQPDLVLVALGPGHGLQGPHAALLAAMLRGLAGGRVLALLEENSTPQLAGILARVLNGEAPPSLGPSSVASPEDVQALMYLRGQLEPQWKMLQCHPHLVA
The experiment in a line: Inhibition of recombinant human HDAC10 using fluorogenic substrate by fluorescence microplate reader assay. The method in brief:
as §1

The next assay concerns the target Histone deacetylase 1 (Homo sapiens, UniProt Q13547). The assay is described as follows: Inhibition of recombinant human HDAC1 using fluorogenic substrate by fluorescence microplate reader assay. The method in brief:
as §1

For a further assay, the target named is Histone deacetylase 2 (Homo sapiens, UniProt Q92769). The assay is described as follows: Inhibition of recombinant human HDAC2 using fluorogenic substrate by fluorescence microplate reader assay. The method in brief: as §1
In another assay the target is T3, Histone deacetylase 8 (Homo sapiens, UniProt Q9BY41).
T3 sequence (Q9BY41 whole entry): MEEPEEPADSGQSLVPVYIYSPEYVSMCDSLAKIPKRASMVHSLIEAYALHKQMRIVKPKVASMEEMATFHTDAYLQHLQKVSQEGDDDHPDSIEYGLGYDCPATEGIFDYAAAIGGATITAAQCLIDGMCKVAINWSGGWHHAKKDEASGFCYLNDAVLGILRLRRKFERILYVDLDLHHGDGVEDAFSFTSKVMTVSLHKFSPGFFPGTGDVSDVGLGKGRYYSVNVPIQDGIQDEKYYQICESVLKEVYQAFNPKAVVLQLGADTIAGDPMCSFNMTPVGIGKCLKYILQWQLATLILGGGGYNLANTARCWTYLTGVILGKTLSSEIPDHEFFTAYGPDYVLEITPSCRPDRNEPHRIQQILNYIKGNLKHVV
The assay is described as follows: Inhibition of recombinant human HDAC8 using fluorogenic substrate by fluorescence microplate reader assay. In outline: as §1

Histone deacetylase 2, sequence (Q92769 whole entry): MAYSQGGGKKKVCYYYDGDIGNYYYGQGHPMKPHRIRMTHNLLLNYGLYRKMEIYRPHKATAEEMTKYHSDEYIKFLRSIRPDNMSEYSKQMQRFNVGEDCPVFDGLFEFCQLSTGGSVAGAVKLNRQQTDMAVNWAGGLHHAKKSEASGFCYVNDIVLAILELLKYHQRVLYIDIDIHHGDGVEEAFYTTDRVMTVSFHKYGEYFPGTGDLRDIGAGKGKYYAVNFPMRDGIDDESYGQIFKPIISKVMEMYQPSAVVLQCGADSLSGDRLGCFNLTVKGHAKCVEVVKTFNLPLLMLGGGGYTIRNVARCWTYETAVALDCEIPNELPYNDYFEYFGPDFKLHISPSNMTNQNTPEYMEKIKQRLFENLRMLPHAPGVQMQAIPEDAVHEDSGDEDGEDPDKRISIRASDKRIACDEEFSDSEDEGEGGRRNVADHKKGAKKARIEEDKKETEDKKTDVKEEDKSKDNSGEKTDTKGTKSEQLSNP
Histone deacetylase 5, sequence (Q9UQL6 whole entry): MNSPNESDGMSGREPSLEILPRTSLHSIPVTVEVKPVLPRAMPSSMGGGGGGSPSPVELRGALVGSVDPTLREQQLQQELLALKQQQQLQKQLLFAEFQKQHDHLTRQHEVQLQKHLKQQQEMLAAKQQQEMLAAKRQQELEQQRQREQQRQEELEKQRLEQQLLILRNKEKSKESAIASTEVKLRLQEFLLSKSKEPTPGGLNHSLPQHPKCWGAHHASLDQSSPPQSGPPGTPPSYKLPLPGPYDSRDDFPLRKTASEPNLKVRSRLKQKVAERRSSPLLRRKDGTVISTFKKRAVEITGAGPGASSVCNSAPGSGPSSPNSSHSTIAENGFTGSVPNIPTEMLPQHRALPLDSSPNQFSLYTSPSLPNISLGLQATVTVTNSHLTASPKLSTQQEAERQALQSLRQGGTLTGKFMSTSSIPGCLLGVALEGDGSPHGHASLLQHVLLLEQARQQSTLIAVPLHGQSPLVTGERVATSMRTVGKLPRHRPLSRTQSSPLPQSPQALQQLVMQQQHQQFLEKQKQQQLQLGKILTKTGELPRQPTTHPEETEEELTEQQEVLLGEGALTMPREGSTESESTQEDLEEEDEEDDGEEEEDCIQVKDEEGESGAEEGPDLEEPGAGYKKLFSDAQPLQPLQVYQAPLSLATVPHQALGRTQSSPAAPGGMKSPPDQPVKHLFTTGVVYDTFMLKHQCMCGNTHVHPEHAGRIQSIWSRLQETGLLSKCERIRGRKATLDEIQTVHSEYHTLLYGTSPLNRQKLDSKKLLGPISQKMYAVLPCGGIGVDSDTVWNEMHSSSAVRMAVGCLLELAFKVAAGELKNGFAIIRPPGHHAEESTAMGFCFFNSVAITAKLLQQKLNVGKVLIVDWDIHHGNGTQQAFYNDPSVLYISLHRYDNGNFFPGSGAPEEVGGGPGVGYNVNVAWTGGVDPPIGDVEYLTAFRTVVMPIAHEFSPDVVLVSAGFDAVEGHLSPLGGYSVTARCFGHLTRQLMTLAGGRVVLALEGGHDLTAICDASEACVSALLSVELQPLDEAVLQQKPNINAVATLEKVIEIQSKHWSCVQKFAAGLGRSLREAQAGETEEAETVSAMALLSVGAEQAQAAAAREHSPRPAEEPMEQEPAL
Histone deacetylase 4, sequence (P56524 whole entry, canonical isoform): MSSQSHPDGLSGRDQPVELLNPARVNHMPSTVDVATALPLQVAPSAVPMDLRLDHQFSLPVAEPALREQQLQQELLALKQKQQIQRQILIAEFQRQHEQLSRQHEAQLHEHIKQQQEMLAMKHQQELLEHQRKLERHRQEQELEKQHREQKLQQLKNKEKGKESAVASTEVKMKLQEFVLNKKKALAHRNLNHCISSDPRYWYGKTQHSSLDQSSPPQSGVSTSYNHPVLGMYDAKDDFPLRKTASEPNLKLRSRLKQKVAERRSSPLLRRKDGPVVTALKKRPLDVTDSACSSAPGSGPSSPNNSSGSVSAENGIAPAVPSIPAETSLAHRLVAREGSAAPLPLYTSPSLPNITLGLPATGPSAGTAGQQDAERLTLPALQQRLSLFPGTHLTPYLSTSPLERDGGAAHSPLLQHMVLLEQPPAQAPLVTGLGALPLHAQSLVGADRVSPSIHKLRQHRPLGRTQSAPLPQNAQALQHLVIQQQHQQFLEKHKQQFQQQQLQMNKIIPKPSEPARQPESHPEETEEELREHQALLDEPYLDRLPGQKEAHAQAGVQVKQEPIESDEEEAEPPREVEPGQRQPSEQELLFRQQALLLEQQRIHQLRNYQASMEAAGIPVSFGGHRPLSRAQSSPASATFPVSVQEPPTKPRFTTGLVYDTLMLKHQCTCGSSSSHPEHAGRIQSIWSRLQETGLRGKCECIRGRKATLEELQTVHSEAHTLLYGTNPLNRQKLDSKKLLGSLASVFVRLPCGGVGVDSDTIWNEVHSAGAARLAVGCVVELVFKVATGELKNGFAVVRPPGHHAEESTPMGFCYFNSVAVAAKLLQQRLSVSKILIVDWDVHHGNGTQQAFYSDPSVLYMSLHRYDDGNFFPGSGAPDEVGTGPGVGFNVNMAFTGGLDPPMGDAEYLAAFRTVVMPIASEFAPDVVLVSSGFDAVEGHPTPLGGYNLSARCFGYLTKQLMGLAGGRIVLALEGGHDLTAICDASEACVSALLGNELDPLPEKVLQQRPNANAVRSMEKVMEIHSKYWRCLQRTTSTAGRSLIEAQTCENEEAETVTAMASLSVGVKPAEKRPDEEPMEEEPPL
Histone deacetylase 1, sequence (Q13547 whole entry): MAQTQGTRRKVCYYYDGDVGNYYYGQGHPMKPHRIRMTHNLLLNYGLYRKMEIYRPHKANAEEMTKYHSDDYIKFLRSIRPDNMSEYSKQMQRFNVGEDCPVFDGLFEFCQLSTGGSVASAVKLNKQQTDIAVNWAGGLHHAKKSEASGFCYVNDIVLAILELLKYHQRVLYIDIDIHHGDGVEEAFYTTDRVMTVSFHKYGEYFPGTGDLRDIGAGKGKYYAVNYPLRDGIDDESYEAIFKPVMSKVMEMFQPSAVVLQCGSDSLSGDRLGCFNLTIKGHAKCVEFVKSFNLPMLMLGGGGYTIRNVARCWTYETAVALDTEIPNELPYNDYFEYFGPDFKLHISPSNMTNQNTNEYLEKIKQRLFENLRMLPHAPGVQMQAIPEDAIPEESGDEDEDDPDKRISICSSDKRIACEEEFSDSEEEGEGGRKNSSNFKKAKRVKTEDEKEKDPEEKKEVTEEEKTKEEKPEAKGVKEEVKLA

Broadly, the IC50 is the concentration needed to halve the response being measured. Take `CC(C)(CNC(=O)c1cccc(-c2noc(C(F)(F)F)n2)c1)c1coc(-c2ccccc2)n1`: the IC50 was 887 nM in assay [1]; over 5 µM in assay [2]; over 5 µM in assay [3]; over 5 µM in [4]; over 5 µM in [5]; over 5 µM in assay [6]. In addition, the IC50 is 1000 nM in assay [7]; over 50 µM in assay [8]; over 50 µM in [9]; 128 nM at Histone deacetylase 4; 148 nM at Histone deacetylase 5; over 5 µM in assay [10]. Further, the IC50 on Histone deacetylase 1, on Histone deacetylase 2 and on Histone deacetylase 8 was over 5 µM throughout.
